Rows were chosen to be rich in hits. Some 4.1% of all compounds tested hit in one or more screens of this group.
KCNQ1 act: potentiates or activates the human KCNQ1 potassium channel | B-score at 10 µM | AID 2648 | P51787 | CHO-K1 KCNQ1, thallium flux FluxOR fluorescence; hits give high values | actives 0.35% (n = 310,000);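 active means fluorescence ratio B-score, a plate-corrected score, at least three library SD, with initial intensity B-score within 5 SD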
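Test system: CHO-K1 cells stably expressing KCNQ1 / Medium: assay buffer / Also added: depolarizing K+/Tl+ stimulus, K2SO4 and Tl2SO4 each 12.5 mM in 5x stock / Incubation: 90 min dye loading and 20 min compound exposure, both at room temperature / Signal: thallium influx via FluxOR fluorescence, kinetic imaging / Evaluation: B score of baseline-normalized fluorescence ratio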
KCNQ1 inh: blocks the human KCNQ1 potassium channel | actives 1.3% (n = 310,000) | B-score at 10 µM | P51787 | CHO-K1 KCNQ1, FluxOR thallium flux fluorescence; hits give high values | AID 2642;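 active means compounds whose thallium flux B-score, printed positive for inhibition, exceeds three library SD while starting fluorescence stays within three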;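 further: channel opened by potassium depolarization with thallium stimulus after 20 min compound exposure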
KCNK9 inh: blocks the human KCNK9 two-pore domain potassium channel; B-score at 10 µM; AID 488922; HEK293 KCNK9, FluxOR thallium flux fluorescence; hits give low values; actives 1.2% (n = 310,000); Q9NPC2;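 active means ratio B-score over 3 SD below the library mean, with starting fluorescence within 5 SD of its mean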;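 further: negative B-score means less thallium flux so channel inhibition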
KCNK3 block: human KCNK3 channel inhibition, primary screen; O14649; CHO-KCNK3 thallium flux, FluxOR fluorescence; hits give low values; B-score at 10 µM; actives 0.84% (n = 340,000); AID 602410;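 active means B-score under library mean minus 4 SD, starting fluorescence ratio at most library mean plus 5 SD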;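 further: more negative B-score means stronger inhibition of thallium flux through KCNK3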
hERG rescue: compounds protecting human hERG from proarrhythmic drug block; activation (rescue from dofetilide block), less the hit threshold, % at 10 µM; Q12809; CHO-hERG, FluxOR thallium flux, dofetilide IC70 present; actives 0.51% (n = 310,000); AID 1511;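 active means activation above the mean of controls blocked by dofetilide plus 5 SD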;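 further: thallium influx through hERG after potassium depolarization seen as dye fluorescence rise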
Cl transport mod: KCC2 (human) Cl- transport modulation. KCC2 cells, thallium flux FluoZin-2 fluorescence. B-score of Tl+ flux slope (higher = more flux/activation; lower = inhibition) at 10 µM. actives 2.2% (n = 190,000). AID 1456;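 active means thallium flux slope and its plate-corrected score both differing from the plate sample mean at a set confidence after two filtering rounds, in either direction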;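 further: slope of fluorescence scaled to starting intensity during 10 to 20 s after thallium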
KCC2 secondary: confirmation of human KCC2 transport modulators. shares compounds with Cl transport mod. HEK293-KCC2, thallium flux, FluoZin2 fluorescence; hits give high values. normalised thallium flux (F/F0 slope) at 10 µM. actives 15% (n = 3,700);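 active means thallium flux slope above the same plate's solvent-only control mean plus 3 SD; inconclusive means the two replicate wells disagree; inactive means no significant difference from solvent-only control wells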
KCC2 bumet counter: bumetanide-insensitive thallium flux in KCC2 cells with ouabain, counter-screen. HEK293-KCC2 + bumetanide/ouabain, thallium flux FluoZin2; hits give high values. shares compounds with Cl transport mod. normalized thallium flux at 10 µM. actives 49% (n = 3,700);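 active means thallium entry rate above the same plate's blocked-transporter control wells by more than 3 SD; inconclusive means the two repeat wells disagree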;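 further: raw slope of fluorescence over initial fluorescence between 10 and 20 s after thallium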
KCC2 sec2: confirmation of human KCC2 transport modulators; shares compounds with Cl transport mod; HEK293-KCC2, thallium flux FluoZin2 fluorescence; actives lie on both sides; F/F0 rise rate, 10–20 s post-thallium; normalized thallium flux at 10 µM; actives 23% (n = 3,700); AID 1715;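 active means thallium flux slope more than 3 SD above or below the plate's solvent-only control mean, mostly below; inconclusive means the two repeat wells disagreed; inactive means no significant shift from solvent-only controls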
HEK293 Tl flux: acts in parental HEK cells, KCC2 counter-screen; shares compounds with Cl transport mod; HEK293 parental cells, thallium flux FluoZin2, ouabain; baseline-ratio fluorescence slope, 10–20 s after thallium; thallium flux rate (normalised fluorescence) at 10 µM; actives 46% (n = 3,700);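 active means thallium flux rate significantly above the same plate's solvent-only control wells, beyond their mean plus 3 SD; inconclusive means the two replicate wells gave conflicting results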
KCC2 ouabain: KCC2 (human) modulation, ouabain retest; raw Tl+ flux slope (below DMSO = inhibition, above = activation) at 10 µM; HEK293-KCC2, thallium flux FluoZin2 fluorescence; bidirectional: low = inhibitor, high = activator; shares compounds with Cl transport mod; actives 48% (n = 3,700);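 active means thallium flux slope beyond 3 SD from same-plate DMSO control mean in most replicates, usually higher, sometimes lower; inconclusive means repeat tests gave conflicting results; inactive means no significant difference from controls in most replicates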;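 further: slope of initial-normalized fluorescence between seconds 10 and 20 after thallium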
HEK293 Tl flux2: acts in parental HEK cells, second KCC2 counter-screen | shares compounds with Cl transport mod | HEK293 parental, thallium flux FluoZin-2 fluorescence slope | thallium flux slope at 10 µM | actives 33% (n = 3,700) | AID 1718;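 active means thallium flux slope above the same plate's solvent-control mean plus 3 SD in both duplicate wells; inconclusive means duplicate wells that disagreed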;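 further: run without ouabain in cells lacking the KCC2 cotransporter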
Each line names hits and unclear results; the compound was inactive in the other large screens (follow-up assays come after a bar, where shown).

CC(C)Oc1ccc(Nc2ncnc3ccccc23)cc1	none
O=C1CCN(S(=O)(=O)c2ccccc2)N1	Cl transport mod -5.6 | KCC2 secondary inactive | KCC2 bumet counter inactive | KCC2 sec2 inactive | HEK293 Tl flux inactive | KCC2 ouabain inactive | HEK293 Tl flux2 inactive
CCn1c(=O)c2c(n3c(=S)[nH]nc13)-c1ccccc1CC21CCCCC1	Cl transport mod 65 | KCC2 secondary inactive | KCC2 bumet counter 0.07 | KCC2 sec2 inconclusive | HEK293 Tl flux 0.06 | KCC2 ouabain 0.059 | HEK293 Tl flux2 0.034
COc1cc(C)nc(NC(=S)N(C)C(=O)c2ccccc2)n1	Cl transport mod 6.2 | KCC2 secondary inactive | KCC2 bumet counter 0.019 | KCC2 sec2 inactive | HEK293 Tl flux 0.01 | KCC2 ouabain inactive | HEK293 Tl flux2 0.012
CC(=O)Nc1ccc(S(=O)(=O)N(C)CC(=O)OCC(=O)N2CCc3ccccc32)cc1	Cl transport mod -3.8 | KCC2 secondary inactive | KCC2 bumet counter inactive | KCC2 sec2 inactive | HEK293 Tl flux inconclusive | KCC2 ouabain 0.02 | HEK293 Tl flux2 inconclusive
O=C(Cn1cnc2c(nnn2-c2ccc(F)cc2)c1=O)N1CCCc2ccccc21	Cl transport mod -4.4 | KCC2 secondary inactive | KCC2 bumet counter inactive | KCC2 sec2 inactive | HEK293 Tl flux inactive | KCC2 ouabain inactive | HEK293 Tl flux2 inactive
O=[N+]([O-])c1ccccc1/C=N/Nc1nc(N2CCCC2)nc(N2CCCC2)n1	none
COc1cccc2sc(Nc3nnc(-c4ccccc4Cl)o3)nc12	KCNQ1 act 15, hERG rescue 8.7, Cl transport mod 79.6 | KCC2 secondary 0.0439 | KCC2 bumet counter 0.129 | KCC2 sec2 0.0994 | HEK293 Tl flux inconclusive | KCC2 ouabain 0.103 | HEK293 Tl flux2 0.113
COc1cccc(CNC(=O)c2nnn(CC(=O)Nc3ccc(Br)cc3)c2N)c1	none (no result: Cl transport mod)
CCC(=O)Nc1ccc(C(=O)NNC(=O)C2CCCCC2)cc1	none (no result: Cl transport mod)
C/C(=N\NC(=S)NCc1ccccc1)c1ccc(C)o1	Cl transport mod 5.45 | KCC2 secondary inactive | KCC2 bumet counter 0.015 | KCC2 sec2 inactive | HEK293 Tl flux 0.012 | KCC2 ouabain inconclusive | HEK293 Tl flux2 inactive
O=C(Cn1nc(C(F)(F)F)c2c1CCCC2)N1CCOCC1	none
COC(=O)c1c(C)[nH]c(C(=O)COC(=O)CCNS(=O)(=O)c2cccc(C(F)(F)F)c2)c1C	none (no result: KCNQ1 act, KCNQ1 inh, KCNK9 inh, hERG rescue, Cl transport mod)
COc1ccc(Oc2c(Cl)cnn(-c3ccc(F)cc3)c2=O)cc1	Cl transport mod -3.1 | KCC2 secondary inactive | KCC2 bumet counter inconclusive | KCC2 sec2 inactive | HEK293 Tl flux inactive | KCC2 ouabain 0.017 | HEK293 Tl flux2 inactive
Fc1ccc(OCc2nc(-c3ccc(Br)o3)no2)c(F)c1	none (no result: Cl transport mod) | KCC2 secondary inactive | KCC2 bumet counter inactive | KCC2 sec2 inactive | HEK293 Tl flux inactive | KCC2 ouabain 0.0146 | HEK293 Tl flux2 inactive
CCn1c(SCC(=O)N2CCN(c3ccccc3)CC2)nc2c(c1=O)SC(C)C2 (stereo not drawn)	Cl transport mod -3.1 | KCC2 secondary inactive | KCC2 bumet counter inactive | KCC2 sec2 inconclusive | HEK293 Tl flux 0.0051 | KCC2 ouabain 0.014 | HEK293 Tl flux2 0.0084
Cc1ccn2c(NCc3ccccc3)c(-c3cccc(SC4CCCCC4)c3)nc2c1	none (no result: KCNQ1 act, KCNQ1 inh, KCNK9 inh, hERG rescue, Cl transport mod)
Cc1cc(C)n(CCCNC(=O)C(C)(C)Oc2ccc(Cl)cc2)n1	none (no result: KCNQ1 act, KCNQ1 inh, KCNK9 inh, hERG rescue, Cl transport mod)
C#CCOCCOCCOCCNc1nc(N2CCN(C(=O)[C@H](C(C)C)n3cc(CCO)nn3)CC2)nc(N2CCN(C(=O)[C@H]([C@@H](C)CC)n3cc(CCC(=O)O)nn3)CC2)n1	none (no result: KCNQ1 act, KCNQ1 inh, KCNK9 inh, hERG rescue, Cl transport mod)
COC(=O)C1CCN(C(=O)COC(=O)CCc2nc3ccccc3c(=O)[nH]2)CC1	Cl transport mod 4.6 | KCC2 secondary inactive | KCC2 bumet counter inactive | KCC2 sec2 inactive | HEK293 Tl flux inactive | KCC2 ouabain inactive | HEK293 Tl flux2 inconclusive
CCNc1ncnc2[nH]ncc12	none (no result: KCNQ1 act, KCNQ1 inh, KCNK9 inh, hERG rescue, Cl transport mod)
O=C(O)c1cccc(NC(=S)NC(=O)c2ccc(-c3ccccc3)cc2)c1	Cl transport mod -6.1 | KCC2 secondary inconclusive | KCC2 bumet counter inactive | KCC2 sec2 0.022 | HEK293 Tl flux 0.0057 | KCC2 ouabain 0.013 | HEK293 Tl flux2 inconclusive
COc1ccc(NS(=O)(=O)c2ccc(C)c(NC(=O)CN3C(=O)NC4(CCCC4)C3=O)c2)cc1	none (no result: KCNQ1 act, KCNQ1 inh, KCNK9 inh, hERG rescue, Cl transport mod)
O=C1NC[C@@H](c2ccccc2)OC(=O)[C@@H](Cc2ccc(F)cc2)CC/C=C/C[C@@H]1CC(=O)N(CCO)Cc1ccccc1	none (no result: KCNQ1 act, KCNQ1 inh, KCNK9 inh, hERG rescue, Cl transport mod)
Cc1ccc(NC(=O)CC2(CC(=O)O)CCCC2)c(C)c1	none (no result: Cl transport mod)
CC(=O)Nc1cccc(OCC(O)Cn2cnc3ccccc32)c1 (stereo not drawn)	none (no result: Cl transport mod)
C/C(=N\NC(N)=S)c1ccccc1	none
Cc1ccc(Cn2nnc3c(=O)n(CC(=O)N4CCN(c5ccccc5)CC4)cnc32)cc1	Cl transport mod -3.2 | KCC2 secondary inactive | KCC2 bumet counter inactive | KCC2 sec2 inactive | HEK293 Tl flux inactive | KCC2 ouabain inconclusive | HEK293 Tl flux2 inactive
COc1ccccc1C(=O)NNC(=O)c1sccc1-n1cccc1	none (no result: Cl transport mod) | KCC2 secondary inconclusive | KCC2 bumet counter 0.0456 | KCC2 sec2 0.0483 | HEK293 Tl flux 0.0397 | KCC2 ouabain 0.0504 | HEK293 Tl flux2 0.0396
CN(C)c1ccc(-c2nnn(Cc3ccccc3Br)n2)cc1	Cl transport mod -4.3 | KCC2 secondary inactive | KCC2 bumet counter 0.011 | KCC2 sec2 inactive | HEK293 Tl flux inconclusive | KCC2 ouabain inactive | HEK293 Tl flux2 inactive
CCCSc1nc2c(c(=O)[nH]c(=O)n2C)n1C	Cl transport mod 11 | KCC2 secondary inactive | KCC2 bumet counter inactive | KCC2 sec2 inactive | HEK293 Tl flux inactive | KCC2 ouabain inactive | HEK293 Tl flux2 inactive
COc1cccc(C(=O)Nc2ccc(NC(=O)C3C4C=CC(C4)C3C(=O)O)cc2)c1 (stereo not drawn)	none (no result: Cl transport mod)
COc1ccc(-n2c(C)nn(CCOc3ccccc3)c2=O)cc1	none

From PubChem
